Measurements taken from PMC6220894 (Food and chemical toxicology : an international journal …, 2018).
Like-named read-outs stand apart in the source and are kept apart here.

What was measured:
[1] = test system: Salmonella typhimurium TA 102; assay: Ames bacterial reverse mutation assay, plate incorporation method; format: cell-based
[2] = test system: Salmonella typhimurium TA 1535; format: cell-based; details: plate incorporation
plasma protein = assay: Plasma protein binding by equilibrium dialysis; format: in vitro ADME; details: rat plasma, mean ± SE
[3] = Plasma protein binding by equilibrium dialysis; format: in vitro ADME; details: male, Sprague-Dawley, rat, plasma, pH 7.4
[4] = test system: Salmonella typhimurium TA 102; assay: Ames bacterial reverse mutation assay, pre-incubation method; format: cell-based
[5] = test system: Salmonella typhimurium TA 1535; format: cell-based; details: pre-incubation
CYP3A4 = assay: CYP mRNA induction in human hepatocytes; format: in vitro ADME; details: 0.3, 3, 30 µM; 72 hours; 3 donors
in vitro = details: both, human, plasma (pooled), pH 7.4
[6] = ref Davies et al., 2002; Zagol-Ikapitte et al., 2010a; cited from earlier work
CYP1A2 or CYP3A4 = assay: CYP mRNA induction in human hepatocytes, isoform not given; format: in vitro ADME; details: 0.3 µM; one donor; isoform not stated
[7] = Stability in rabbit whole blood; format: in vitro ADME
CYP1A2 = assay: CYP mRNA induction in human hepatocytes; format: in vitro ADME; details: 0.3, 3, 30 µM; 72 hours; 3 donors
memory deficits = details: mouse model of Alzheimer's disease; ref Davies et al., 2011; cited from earlier work
[8] = test system: cryopreserved human hepatocytes; assay: Cytotoxicity; format: cell-based; details: 72 hours
Summary of the method: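 Cryopreserved hepatocytes from three donors (1 male, 2 female, Caucasian, 43–59 y) were thawed, plated at 0.15 million cells/well on collagen-coated plates at 37°C in 5% CO2, medium-changed after 2–4 h attachment, and recovered overnight. Cells were exposed to 0.3, 3 or 30 µM test compound or 0.1% DMSO vehicle for 72 h, with medium renewed daily. MTS conversion to formazan was then read, in triplicate.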

[9] = Stability in human whole blood; format: in vitro ADME; details: 37°C, no increase in salicylic acid
[10] = test system: Salmonella typhimurium TA 1537; assay: Ames bacterial reverse mutation assay, plate incorporation method; format: cell-based
[11] = In vitro metabolism in cryopreserved hepatocytes; format: in vitro ADME; details: rat hepatocytes; 25 µM; 4 hours
hypertension = details: mice; ref Wu et al., 2016; cited from earlier work
[12] = test system: Salmonella typhimurium TA 100; format: cell-based; details: pre-incubation
[13] = mice; long-term (10 month) administration; ref Davies et al., 2011; cited from earlier work
[14] = +S9, 0.05 mg/plate as printed (third dose row)
[15] = −S9, 0.05 mg/plate as printed (third dose row)

## CC(=O)O.NCc1ccccc1O [2-HOBA, 2-Hydroxybenzylamine acetate]
[1]; +S9, 0.05 mg/plate
  Mean plate counts (revertant colonies): 302.7±11.4
[1]; [14]
  Mean plate counts (revertant colonies): 323.3±61.2
[1]; +S9, 0.15 mg/plate
  Mean plate counts (revertant colonies): 296.7±27.2
[1]; +S9, 1.5 mg/plate
  Mean plate counts (revertant colonies): 293.3±24.2
[1]; +S9, 5 mg/plate
  Mean plate counts (revertant colonies): 282.7±19.0
[1]; +S9 and −S9, all dose levels
  Change in revertant colony counts vs negative control (mutagenicity): No changes in revertant colony counts were observed
[1]; −S9, 0.05 mg/plate
  Mean plate counts (revertant colonies): 292.7±6.4
[1]; [15]
  Mean plate counts (revertant colonies): 279.3±14.2
[1]; −S9, 0.15 mg/plate
  Mean plate counts (revertant colonies): 287.3±24.0
[1]; −S9, 1.5 mg/plate
  Mean plate counts (revertant colonies): 297.3±6.4
[1]; −S9, 5 mg/plate
  Mean plate counts (revertant colonies): 328.0±63.2
[2]; +S9, 0.05 mg/plate
  Mean plate counts (revertant colonies): 9.3±1.5
[2]; [14]
  Mean plate counts (revertant colonies): 10.7±0.6
[2]; +S9, 0.15 mg/plate
  Mean plate counts (revertant colonies): 9.0±1.0
[2]; +S9, 1.5 mg/plate
  Mean plate counts (revertant colonies): 10.3±1.5
[2]; +S9, 5 mg/plate
  Mean plate counts (revertant colonies): 10.3±1.5
[2]; +S9 and −S9, all dose levels
  Change in revertant colony counts vs negative control (mutagenicity): No changes in revertant colony counts were observed
[2]; −S9, 0.05 mg/plate
  Mean plate counts (revertant colonies): 10.7±0.6
[2]; [15]
  Mean plate counts (revertant colonies): 10.7±1.2
[2]; −S9, 0.15 mg/plate
  Mean plate counts (revertant colonies): 11.0±1.0
[2]; −S9, 1.5 mg/plate
  Mean plate counts (revertant colonies): 10.7±1.2
[2]; −S9, 5 mg/plate
  Mean plate counts (revertant colonies): 11.0±1.0
Plasma protein; 1 µM
  fb (bound fraction): 0.240 ± 0.051
Plasma protein; 10 µM
  fb (bound fraction): 0.049 ± 0.029
[3]
  fraction unbound at 4 h, 1 µM: 0.76 ± 0.051
  fraction unbound at 4 h, 10 µM: 0.951
[4]; +S9, 0.05 mg/plate
  Mean plate counts (revertant colonies): 280.0±6.0
[4]; +S9, 0.15 mg/plate
  Mean plate counts (revertant colonies): 271.3±11.0
[4]; +S9, 0.5 mg/plate
  Mean plate counts (revertant colonies): 256.0±7.2
[4]; +S9, 1.5 mg/plate
  Mean plate counts (revertant colonies): 283.3±16.2
[4]; +S9, 5 mg/plate
  Mean plate counts (revertant colonies): 256.7±8.1
[4]; +S9 and −S9, all dose levels
  Change in revertant colony counts vs negative control (mutagenicity): No changes in revertant colony counts were observed
[4]; −S9, 0.05 mg/plate
  Mean plate counts (revertant colonies): 241.3±12.1
[4]; [15]
  Mean plate counts (revertant colonies): 236.0±15.6
[4]; −S9, 0.15 mg/plate
  Mean plate counts (revertant colonies): 232.7±3.1
[4]; −S9, 1.5 mg/plate
  Mean plate counts (revertant colonies): 250.0±12.5
[4]; −S9, 5 mg/plate
  Mean plate counts (revertant colonies): 250.7±14.0
[5]; +S9, 0.05 mg/plate
  Mean plate counts (revertant colonies): 12.0±2.0
[5]; +S9, 0.15 mg/plate
  Mean plate counts (revertant colonies): 12.0±1.0
[5]; +S9, 0.5 mg/plate
  Mean plate counts (revertant colonies): 14.3±2.1
[5]; +S9, 1.5 mg/plate
  Mean plate counts (revertant colonies): 12.3±0.6
[5]; +S9, 5 mg/plate
  Mean plate counts (revertant colonies): 11.7±2.1
[5]; +S9 and −S9, all dose levels
  Change in revertant colony counts vs negative control (mutagenicity): No changes in revertant colony counts were observed
[5]; −S9, 0.05 mg/plate
  Mean plate counts (revertant colonies): 12.7±1.5
[5]; [15]
  Mean plate counts (revertant colonies): 12.0±1.0
[5]; −S9, 0.15 mg/plate
  Mean plate counts (revertant colonies): 11.7±1.5
[5]; −S9, 1.5 mg/plate
  Mean plate counts (revertant colonies): 11.3±1.5
[5]; −S9, 5 mg/plate
  Mean plate counts (revertant colonies): 12.0±1.7
CYP3A4
  CYP3A4 mRNA induction (concentration-dependent >2-fold increase): no evidence of mRNA induction
In vitro
  fraction unbound at 4 h, 1 µM: 0.921 ± 0.024
  fraction unbound at 4 h, 10 µM: 0.86
[6]
  γKA scavenging rate relative to the rate of formation of γKA protein adducts: 980 fold
CYP1A2 or CYP3A4
  percent induction relative to positive control induction level: less than 5 % of positive control
[7]; rabbit blood fortified with semicarbazide (100 µm)
  stability in the presence of semicarbazide: prevented the degradation of 2-HOBA
[7]; rabbit whole blood, 1 µM, 37°C
  time until undetectable: ≤ 2 h
[7]; rabbit whole blood, within 30 min
  fraction metabolized: more than 60%
[7]; rabbit whole blood, within 2 hours
  fraction metabolized: nearly all
CYP1A2
  CYP1A2 mRNA induction (concentration-dependent >2-fold increase): no evidence of mRNA induction
Memory deficits
  memory deficits: protection from memory deficits
[8]; all concentrations (0.3, 3, 30 µM), any donor
  % formazan absorbance relative to vehicle: ≥ 94%
[8]; donor 1, 0.3 µM
  Formazan absorbance: 0.82
  Formazan absorbance (% of vehicle): 117 % of vehicle
[8]; donor 1, 3 µM
  Formazan absorbance: 0.81
  Formazan absorbance (% of vehicle): 115 % of vehicle
[8]; donor 1, 30 µM
  Formazan absorbance: 0.75
  Formazan absorbance (% of vehicle): 107 % of vehicle
[8]; donor 2, 0.3 µM
  Formazan absorbance: 0.37
  Formazan absorbance (% of vehicle): 94 % of vehicle
[8]; donor 2, 3 µM
  Formazan absorbance: 0.38
  Formazan absorbance (% of vehicle): 96 % of vehicle
[8]; donor 2, 30 µM
  Formazan absorbance: 0.39
  Formazan absorbance (% of vehicle): 100 % of vehicle
[8]; donor 3, 0.3 µM
  Formazan absorbance: 0.64
  Formazan absorbance (% of vehicle): 99 % of vehicle
[8]; donor 3, 3 µM
  Formazan absorbance: 0.66
  Formazan absorbance (% of vehicle): 102 % of vehicle
[8]; donor 3, 30 µM
  Formazan absorbance: 0.67
  Formazan absorbance (% of vehicle): 104 % of vehicle
[8]; mean of 3 donors, 0.3 µM
  Formazan absorbance: 0.61
  Formazan absorbance (% of vehicle): 103 % of vehicle
[8]; mean of 3 donors, 3 µM
  Formazan absorbance: 0.62
  Formazan absorbance (% of vehicle): 104 % of vehicle
[8]; mean of 3 donors, 30 µM
  Formazan absorbance: 0.61
  Formazan absorbance (% of vehicle): 103 % of vehicle
[9]
  metabolism in whole blood: some 2-HOBA metabolism was observed
[10]; +S9, 0.05 mg/plate
  Mean plate counts (revertant colonies): 6.3±0.6
[10]; [14]
  Mean plate counts (revertant colonies): 6.3±0.6
[10]; +S9, 0.15 mg/plate
  Mean plate counts (revertant colonies): 6.3±1.5
[10]; +S9, 1.5 mg/plate
  Mean plate counts (revertant colonies): 6.0±1.0
[10]; +S9, 5 mg/plate
  Mean plate counts (revertant colonies): 6.3±1.5
[10]; +S9 and −S9, all dose levels
  Change in revertant colony counts vs negative control (mutagenicity): No changes in revertant colony counts were observed
[10]; −S9, 0.05 mg/plate
  Mean plate counts (revertant colonies): 5.0±1.0
[10]; [15]
  Mean plate counts (revertant colonies): 5.3±0.6
[10]; −S9, 0.15 mg/plate
  Mean plate counts (revertant colonies): 5.0±0.0
[10]; −S9, 1.5 mg/plate
  Mean plate counts (revertant colonies): 5.7±1.2
[10]; −S9, 5 mg/plate
  Mean plate counts (revertant colonies): 6.0±1.0
[11]
  principle metabolites observed: salicylic acid (M1) and the glycoside conjugate metabolite of 2-HOBA
hypertension
  hypertension: improved hypertension
[12]; +S9, 0.05 mg/plate
  Mean plate counts (revertant colonies): 114.7±12.9
[12]; +S9, 0.15 mg/plate
  Mean plate counts (revertant colonies): 120.7±7.6
[12]; +S9, 0.5 mg/plate
  Mean plate counts (revertant colonies): 119.3±7.6
[12]; +S9, 1.5 mg/plate
  Mean plate counts (revertant colonies): 112.0±7.2
[12]; +S9, 5 mg/plate
  Mean plate counts (revertant colonies): 114.0±12.5
[12]; +S9 and −S9, all dose levels
  Change in revertant colony counts vs negative control (mutagenicity): No changes in revertant colony counts were observed
[12]; −S9, 0.05 mg/plate
  Mean plate counts (revertant colonies): 98.7±2.3
[12]; [15]
  Mean plate counts (revertant colonies): 103.7±1.5
[12]; −S9, 0.15 mg/plate
  Mean plate counts (revertant colonies): 96.7±6.1
[12]; −S9, 1.5 mg/plate
  Mean plate counts (revertant colonies): 94.7±4.2
[12]; −S9, 5 mg/plate
  Mean plate counts (revertant colonies): 105.3±6.1
[13]
  body weight or survival: did not affect body weight or survival
